# Test results published in PMC3346155 (Drug Design, Development and Therapy, 2012).
# “Also recorded” adds a separate entry of the source. *1 amine or outer side, *2 acyl side, *3 side chain or, on linkers, in order; H or OH if unused. Where a SMILES comes first, the peptide text is derived from it. Side-chain parts run from the residue outwards. [ ]: non-standard residue; d: D form. The star is where a group is joined. Ethylenediamine = C(CN[*:2])N[*:1]; Hyp = O=C(O)[C@@H]1C[C@@H](O)CN1; Phg = N[C@H](C(=O)O)c1ccccc1; CO = O=C([*:1])[*:2]; Bn = c1ccc(C*)cc1
# Assays:
# human sst1 = conditions: cited from earlier work; for IC50: read-out: IC50, binding affinity to sst1, human sst1, mean ± SEM
# [1] = test system: GHRH-stimulated GH secretion; assay: GHRH stimulation test, GH suppression in healthy volunteers; assay type: in vivo, human; conditions: for Emax, maximum GH reduction: value ± standard error
# Summary of the method: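 The GHRH stimulation test ran on Day –1 and Day 1. A 1 μg/kg GHRH bolus was given about 3 h after the s.c. dose. Plasma GH was sampled at −60 and 0 min and up to 120 min after GHRH, and measured by chemiluminescence assay (LLOQ 0.06 ng/mL).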
# [2] = Plasma pharmacokinetics after a single subcutaneous dose in healthy volunteers; assay type: in vivo, human
# Summary of the method: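 Single s.c. dose in healthy males. Blood was drawn by venipuncture or forearm cannula up to 144 h post-dose and centrifuged to plasma. Drug was quantified by validated radioimmunoassay (LLOQ 0.03 ng/mL); values below the LLOQ were set to zero. Parameters came from non-compartmental analysis, reported as median (range) for tmax and mean ± SD otherwise. Dose proportionality was tested by a log-dose versus log-parameter linear model.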
# human sst5 = conditions: cited from earlier work; for IC50: read-out: IC50, binding affinity to sst5, human sst5, mean ± SEM
# human sst3 = conditions: cited from earlier work; for IC50: read-out: IC50, binding affinity to sst3, human sst3, mean ± SEM
# human sst4 = conditions: read-out: IC50, binding affinity to sst4, mean ± SEM; cited from earlier work
# [3] = Blood glucose levels after a single subcutaneous dose in healthy volunteers; assay type: in vivo, human
# Summary of the method: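 Healthy males aged 18–40 received one s.c. dose (1–1200 μg) or placebo between 8 and 9 am, about 1 h after a light standardized meal. Blood glucose was measured by the central standard laboratory panel at these times: pre-breakfast before dosing; before and 60 min after a standard lunch on Day –1 and Day 1; 2 h post-dose; and 23 h post-dose on Day 2.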
# [4] = Safety and tolerability of a single subcutaneous dose in healthy volunteers; assay type: in vivo, human
# Summary of the method: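 Randomized, double-blind, placebo-controlled ascending single s.c. doses; cohorts had 4–8 active and 2 placebo subjects. Subjects were confined from about 36 h pre-dose until 48-h safety results were available, with follow-up over 7 days. AEs came from self-report, investigator questioning, examination or laboratory tests. Laboratory abnormalities counted as AEs only if symptomatic or treated. SAEs were recorded until 4 weeks after the trial. Laboratory tests were run centrally, with descriptive statistics.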
# human sst2 = conditions: cited from earlier work; for IC50: read-out: IC50, binding affinity to sst2, human sst2, mean ± SEM
# [5] = compared with octreotide; cited from earlier work
# [6] = male, human, plasma, sc, 2.5 ug
# [7] = male, human, plasma, sc, 100 ug
# [8] = male, human, plasma, sc, 200 ug
# [9] = male, human, plasma, sc, 300 ug
# [10] = male, human, plasma, sc, 600 ug
# [11] = male, human, plasma, sc, 1200 ug
# [12] = single s.c. dose, across dose levels, healthy male volunteers
# [13] = single s.c. dose 1200 μg, n = 6
compound,measurement,setting,value
NCCCC[C@@H]1NC(=O)[C@@H](Cc2c[nH]c3ccccc23)NC(=O)[C@H](c2ccccc2)NC(=O)[C@@H]2C[C@@H](OC(=O)NCCN)CN2C(=O)[C@H](Cc2ccccc2)NC(=O)[C@H](Cc2ccc(OCc3ccccc3)cc2)NC1=O [Pasireotide] (cyclo([Hyp]([CO-Ethylenediamine])[Phg][dW]KY(Bn)F)),higher binding affinity for sst1 compared with octreotide,human sst1; ratio versus octreotide,30 fold
same,IC50,human sst1,9.3 ± 0.1 nM
same,"Emax, maximum GH reduction",[1]; non-linear Emax model for GH AUC ratio versus Cavg,0.99 ± 0.03
same,"Emax, maximum GH reduction",[1]; non-linear Emax model for GH AUC ratio versus dose,1.00 ± 0.00
same,GH suppression,[1]; single pasireotide doses between 200 μg and 1200 μg s.c.,79%–96%
same,decrease in GH AUC2h,[1]; single s.c. dose 30–100 μg,approximately 45%
same,reduction in GH AUC2h,[1]; single s.c. doses between 1 μg and 10 μg,No reduction
same,AUC(0-t),[2]; [6],0.11 ± 0.09 ng·h/mL
same,Cmax,[2]; [6],0.06 ± 0.01 ng/mL
same,Tmax,[2]; [6],15 min
same,AUC(0-t),"[2]; male, human, plasma, sc, 10 ug",0.66 ± 0.25 ng·h/mL
same,Cmax,"[2]; male, human, plasma, sc, 10 ug",0.24 ± 0.06 ng/mL
same,Tmax,"[2]; male, human, plasma, sc, 10 ug",15 min
same,Vd/F,"[2]; male, human, plasma, sc, 10 ug",38.1 L
same,AUC(0-t),"[2]; male, human, plasma, sc, 30 ug",2.78 ± 1.02 ng·h/mL
same,Cmax,"[2]; male, human, plasma, sc, 30 ug",0.72 ± 0.17 ng/mL
same,Tmax,"[2]; male, human, plasma, sc, 30 ug",15 min
same,Vd/F,"[2]; male, human, plasma, sc, 30 ug",105 ± 5.7 L
same,half-life,"[2]; male, human, plasma, sc, 30 ug",444 ± 132 min
same,AUC(0-inf),[2]; [7],9.59 ± 2.44 ng·h/mL
same,AUC(0-t),[2]; [7],9.1 ± 2.37 ng·h/mL
same,CL/F,[2]; [7],183 mL/min
same,Cmax,[2]; [7],2.23 ± 0.45 ng/mL
same,Tmax,[2]; [7],30 min
same,Vd/F,[2]; [7],131 ± 41 L
same,AUC(0-inf),[2]; [8],17.5 ± 3.82 ng·h/mL
same,AUC(0-t),[2]; [8],16.8 ± 3.65 ng·h/mL
same,CL/F,[2]; [8],198 mL/min
same,Cmax,[2]; [8],3.73 ± 0.9 ng/mL
same,Tmax,[2]; [8],22.8 min
same,Vd/F,[2]; [8],162 ± 33.9 L
same,AUC(0-inf),[2]; [9],27.1 ± 6.98 ng·h/mL
same,AUC(0-t),[2]; [9],26 ± 6.87 ng·h/mL
same,CL/F,[2]; [9],198 mL/min
same,Cmax,[2]; [9],4.71 ± 1.79 ng/mL
same,Tmax,[2]; [9],22.8 min
same,Vd/F,[2]; [9],180 ± 44.3 L
same,AUC(0-inf),[2]; [10],78.6 ± 12.3 ng·h/mL
same,AUC(0-t),[2]; [10],75.6 ± 11.2 ng·h/mL
same,CL/F,[2]; [10],130 mL/min
same,Cmax,[2]; [10],15.6 ± 3.25 ng/mL
same,Tmax,[2]; [10],30 min
same,Vd/F,[2]; [10],464 ± 440 L
same,AUC(0-inf),[2]; [11],93.6 ± 13.6 ng·h/mL
same,AUC(0-t),[2]; [11],90.4 ± 13.2 ng·h/mL
same,CL/F,[2]; [11],218 mL/min
same,Cmax,[2]; [11],22.2 ± 5.53 ng/mL
same,Tmax,[2]; [11],30 min
same,Vd/F,[2]; [11],1190 ± 1570 L
same,half-life,[2]; [11],546 ± 126 min
same,partial AUC in the γ phase as contribution to total AUC∞,"[2]; single s.c. dose, 600 μg and 1200 μg, healthy male volunteers",< 15%
same,Tmax,[2]; [12],15 to 30 min
same,"t½,β (effective elimination half-life), mean",[2]; [12],7 to 11 h
same,"Vz/F, mean value","[2]; single s.c. dose, low doses (10 μg), healthy male volunteers",40 L
same,higher binding affinity for sst5 than endogenous somatostatin,human sst5; ratio versus endogenous somatostatin,2 fold
same,higher binding affinity for sst5 compared with octreotide,human sst5; ratio versus octreotide,39 fold
same,IC50,human sst5,0.16 ± 0.01 nM
same,higher binding affinity for sst3 compared with octreotide,human sst3; ratio versus octreotide,5 fold
same,IC50,human sst4,> 1000 nM
same,glucose values,"[3]; all dose groups, twenty-three hours after the injection",normal for all groups
same,blood glucose levels,"[3]; doses between 200 μg and 1200 μg, 2–6 hours after administration, resolved by 23 hours post-dosing",Transient elevations in blood glucose levels
same,glucose levels,"[3]; single s.c. dose 600 μg and 1200 μg, six hours after administration",higher than those of placebo recipients
same,AEs considered related to the study drug,"[4]; observed in the 1200 μg dose group only, of a total of 12 AEs in the study",eight
same,increased lipase level,"[4]; one subject, single s.c. dose 10 μg, 48 hours post-dose, normal range 23–300 U/L",523 U/L
same,subjects who experienced at least one AE,[4]; [13],6 subjects
same,subjects who experienced nausea,[4]; [13],five
same,"deaths, serious adverse events, clinically significant changes in laboratory values, vital signs or ECG","[4]; single s.c. dose 1–1200 μg, any dose, healthy male volunteers","no serious adverse events observed at any dose; also recorded: no reports of death, SAEs, or clinically significant changes in laboratory values, vital signs or ECG parameters"
same,tolerability,"[4]; single s.c. dose 1–1200 μg, healthy male volunteers",generally well tolerated
same,maximum tolerable dose,"[4]; single s.c. dose, tested range 1–1200 μg, healthy male volunteers",not established within the tested range
same,lower affinity for sst2 compared with octreotide,human sst2; ratio versus octreotide,2.6 times
same,IC50,human sst2,1 ± 0.1 nM
same,metabolic stability,[5],greater metabolic stability than octreotide
Lanreotide [reference compound],IC50,human sst1,180 ± 20 nM
same,IC50,human sst5,17 ± 5 nM
same,IC50,human sst3,14 ± 9 nM
same,IC50,human sst4,230 ± 40 nM
same,IC50,human sst2,0.54 ± 0.08 nM
Octreotide [reference compound],IC50,human sst1,280 ± 80 nM
same,IC50,human sst5,6.3 ± 1 nM
same,IC50,human sst3,7.1 ± 1.4 nM
same,IC50,human sst4,> 1000 nM
same,IC50,human sst2,0.38 ± 0.08 nM
